Most compounds without a hit are left out; they make up all but 5.4% or so of the library.
CSC inhib – blocks cancer stem cells | 300,000 compounds, 1.1% hits | inhibition, % at 7.5 µM | cancer stem cell-like cells viability, luminescence; in the data active = inhibition above about 75%; inconclusive = no clear call, values can overlap the other calls; tested in HMLE shEcad cells
T cruzi repl – blocks replication of Trypanosoma cruzi; T. cruzi beta-gal in NIH3T3, luminescence, 90 h; inhibition, % (test concentration not listed); 300,000 compounds, 1.4% hits; AID 1885;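 active = mean inhibition across valid replicates above about 55%, limit read from the data; inconclusive = mean below that limit but half or more replicates reach it; inactive = mean below it, under half of replicates reach it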;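 note: signal also drops with host cell toxicity which is not excluded here; 0% = plate median of DMSO wells and 100% = zero luminescence signal; higher percent means less beta-gal luminescence so fewer parasites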
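System – NIH/3T3 host cells with β-galactosidase reporter T. cruzi · Doses – single 50 nL compound addition per well in DMSO · Reagent – 5000 T. cruzi trypomastigotes/well · Medium – Low-serum DMEM with 2% FBS · Timing – ≥90 h infection period, 3 h prior cell attachment · Evaluation – parasite load inhibition, % · Technique – GalScreen luminescence, 60 min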
SKKanGAS inh – inhibitors of SKKanGAS S. pyogenes growth in kanamycin (SK-promoter or general growth effect); BacTiter-Glo, 6 h; inhibition, % at 7.5 µM; 300,000 compounds, 1.3% hits; AID 1662;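 active = mean replicate score, as percent of positive control median, at least 50; inconclusive = mean below 50 but one replicate at or above 50; inactive = mean and every replicate below 50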;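 note: strain carries kanamycin resistance gene driven by streptokinase promoter and grows in 40 µg/ml kanamycin; loss of luminescence reflects streptokinase promoter inhibition or plain growth inhibition; 0% = median of DMSO wells and 100% = positive control at its reference dose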
Mdm2-MdmX inh – inhibitors of human Mdm2/MdmX interaction; O15151+Q00987; SaOS-2 split-luciferase Mdm2/MdmX complementation, luminescence; inhibition, % at 8 µM; 330,000 compounds, 3% hits; AID 485346;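 active = inhibition of at least 50% at 8 µM in the primary screen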
Target sequence (O15151 whole entry, looked up): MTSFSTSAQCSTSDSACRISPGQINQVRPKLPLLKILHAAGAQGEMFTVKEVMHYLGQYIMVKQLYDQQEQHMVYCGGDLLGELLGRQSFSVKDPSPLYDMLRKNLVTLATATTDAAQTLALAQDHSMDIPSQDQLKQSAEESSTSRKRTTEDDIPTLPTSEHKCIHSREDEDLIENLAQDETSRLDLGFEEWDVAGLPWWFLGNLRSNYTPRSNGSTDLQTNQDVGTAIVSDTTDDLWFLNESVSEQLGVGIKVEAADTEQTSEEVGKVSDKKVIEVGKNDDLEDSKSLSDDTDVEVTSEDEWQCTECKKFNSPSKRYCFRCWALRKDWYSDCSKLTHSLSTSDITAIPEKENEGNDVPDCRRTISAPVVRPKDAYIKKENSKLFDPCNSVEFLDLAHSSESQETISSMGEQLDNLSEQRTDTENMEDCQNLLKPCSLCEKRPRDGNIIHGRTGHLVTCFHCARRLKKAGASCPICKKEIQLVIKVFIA
Target sequence (Q00987 whole entry, looked up): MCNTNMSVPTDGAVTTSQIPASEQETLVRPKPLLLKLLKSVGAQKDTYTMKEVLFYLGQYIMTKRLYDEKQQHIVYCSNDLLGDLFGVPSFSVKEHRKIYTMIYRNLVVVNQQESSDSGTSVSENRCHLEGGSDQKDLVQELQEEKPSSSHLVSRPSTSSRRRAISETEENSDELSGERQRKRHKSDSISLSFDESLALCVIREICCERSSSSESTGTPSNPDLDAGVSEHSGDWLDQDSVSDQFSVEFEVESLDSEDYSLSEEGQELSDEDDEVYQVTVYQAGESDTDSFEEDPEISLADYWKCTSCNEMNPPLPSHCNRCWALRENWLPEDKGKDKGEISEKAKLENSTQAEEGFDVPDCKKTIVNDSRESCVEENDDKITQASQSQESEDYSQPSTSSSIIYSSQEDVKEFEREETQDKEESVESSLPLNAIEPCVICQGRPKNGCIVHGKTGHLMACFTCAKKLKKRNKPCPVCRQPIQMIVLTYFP
aSyn UTR inh – MLPCN primary screen, SNCA 5' untranslated region | alpha-synuclein 5'UTR reporter, inhibitor activity | 300,000 compounds, 0.82% hits | inhibition, % (tested at 7.5 µM); in the data active = inhibition above about 60%; inconclusive = no clear call, values can overlap the other calls;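 note: H4 neuroglioblastoma cells stably carrying SNCA 5'UTR luciferase fusion; 0% = DMSO wells and 100% = positive control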
Mdm2-MdmX conf – confirmation of human Mdm2/MdmX interaction inhibitors | 10,000 compounds, 55% hits | Mdm2-MdmX binding, luminescent assay | inhibition, % at 8 µM | shares compounds with Mdm2-MdmX inh | AID 489028; in the data active = inhibition above about 40%
FLuc counter – inhibits full-length luciferase, flagging false Mdm2/MdmX hits; inhibition, % at 8 µM; SaOS-2 full-length luciferase counterscreen, luminescence; 6,200 compounds, 77% hits; shares compounds with Mdm2-MdmX inh;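 active = mean inhibition at 8 µM reaching about 37%, which flags the compound as non-specific, limit read from the data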;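 note: p53-null SaOS-2 cells with luciferase driven by a doxycycline-inducible promoter; compound on cells about two nights before reading with doxycycline added after day one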
* marks the source's active call; other numbers are inactive results; ? = inconclusive; . = no result shown.

SMILES	CSC inhib	T cruzi repl	SKKanGAS inh	Mdm2-MdmX inh	aSyn UTR inh	Mdm2-MdmX conf	FLuc counter
CCOc1ccccc1C(=O)N1CCN(c2cccc(Cl)c2)CC1	62.7	-10.7	-6.1	73.8*	95.1*	62.8*	93.0*
Cn1c(=N)n(CC(=O)c2ccc(Cl)c(Cl)c2)c2ccccc21	7.7	19.3	12.6	77.8*	80.8*	73.5*	145.1*
C=CCSC(=C(C#N)C#N)c1cc2c([nH]1)CCCC2	100.5*	-12.7	3.1	81.1*	-41.3	15.6	.
COC(=O)[C@]1(Cc2ccccc2)N[C@H](CN(C)C(=O)Nc2ccc(C(F)(F)F)cc2)[C@@H]2C(=O)N(C)C(=O)[C@@H]21	4.6	.	.	-6.2	.	.	.
CC1CCCN(CCCNC(=O)c2ccc3c(c2)N(Cc2ccccc2F)C(=O)c2ccccc2S3(=O)=O)C1 (stereo unspecified)	-0.6	35.2	-5.1	64.3*	-10.2	33.9	50.9*
CC1CCN(S(=O)(=O)c2ccc3c(c2)NC(=O)CS3)CC1	-13.4	5.5	-1.5	16.3	10.0	.	.
CC1=C(C(=O)Nc2ccccc2C)C(c2ccc(C)o2)C2=C(CCCC2=O)N1 (stereo unspecified)	-14.0	-2.3	-3.1	-6.2	-18.1	.	.
Cc1ccc(NC(=O)c2cc(-c3ccccc3)nn2-c2ccccc2)c(Br)c1	61.2	17.9	-18.8	12.6	-50.9	.	.
O=C(Nc1nc(-c2ccc(-c3ccccc3)cc2)cs1)C1=COCCO1	22.2	-0.4	-2.3	65.1*	-34.7	56.5*	41.3*
COc1ccc(S(=O)(=O)N2CCCCC2)cc1NC(=O)C1COc2ccccc2O1 (stereo unspecified)	-4.3	4.2	-6.8	0.1	1.5	.	.
Cc1nn(-c2ccccc2Cl)c2sc(C(=O)Nc3nnc(C4CC4)s3)cc12	10.3	17.0	8.3	73.6*	-8.7	7.3	.
O=C(COc1ccc(-c2nnco2)cc1)Nc1ccc(C(F)(F)F)cc1	0.9	19.6	-3.7	26.0	-6.4	.	.
CCCn1c(=O)c(C(=O)NCC2CCCO2)c(O)c2ccccc21 (stereo unspecified)	22.9	-0.2	13.8	67.5*	-3.0	11.3	.
O=C(O)c1cc(NS(=O)(=O)c2ccc(F)cc2)cc(NS(=O)(=O)c2ccc(F)cc2)c1	10.6	.	.	-7.2	.	.	.
COc1cc(CN2CCNC(=O)C2CC(=O)N(C)CCN2CCOCC2)cc(OC)c1 (stereo unspecified)	.	-3.9	2.0	26.0	-7.2	.	.
Cc1ccc(CNC(=O)c2nn(C)c(C)c2[N+](=O)[O-])cc1	6.0	-7.8	-11.4	-11.2	14.1	.	.
CN1C(=O)/C(=C/c2ccc(C(=O)Nc3ccc(O)cc3C(=O)O)cc2)SC1=S	-26.3	-6.4	16.7	18.5	-13.9	.	.
O=c1oc2cc(Oc3c([N+](=O)[O-])cc(C(F)(F)F)cc3[N+](=O)[O-])ccc2c2c1CCCC2	44.9	11.6	6.1	66.6*	-6.6	13.8	.
COc1ccc(O)c(-c2cn[nH]c2-c2cccs2)c1	-13.3	-9.2	-1.7	36.6	20.4	.	.
COc1ccc(S(=O)(=O)Oc2ccccc2C(=S)N2CCOCC2)cc1	0.4	1.8	5.8	-6.2	0.5	.	.
COc1cc(-c2cc(-c3ccccc3)nc(SCC(=O)Nc3nccs3)c2C#N)cc(OC)c1OC	-2.1	55.2*	5.7	51.4*	-0.3	25.6	.
CC1CCc2nc(NC(=O)Cc3cccs3)sc2C1 (stereo unspecified)	0.8	-9.2	3.5	-112.3	-160.1	.	.
O=C(/C=C/c1ccco1)N(Cc1cccc(F)c1)C1CCS(=O)(=O)C1 (stereo unspecified)	-11.6	-15.7	-6.9	14.0	1.1	.	.
COC(=O)C1=C(C(=O)OC)[C@@H]2N(Cc3ccccc3)c3ccccc3[C@@]23C[C@@H](C(=O)OC)N(C(=O)COCc2ccccc2)C3=N1	2.7	-10.1	9.3	62.9*	-4.7	21.0	.
COc1cc2nc(SCC(=O)NCc3ccco3)n(Cc3ccc(Cl)cc3)c(=O)c2cc1OC	.	-12.1	0.3	77.7*	28.6	31.7	.
SMILES	CSC inhib	T cruzi repl	SKKanGAS inh	Mdm2-MdmX inh	aSyn UTR inh	Mdm2-MdmX conf	FLuc counter
O=C(CSc1nnc2c(Cl)cc(Cl)cn12)N1CCN(c2ccc(F)cc2)CC1	-20.8	-0.7	-4.3	5.0	12.4	.	.
O=C(C1CC(=O)N(c2ccc(F)cc2)C1)N1CCC(c2nc3ccccc3[nH]2)CC1 (stereo unspecified)	5.9	-1.7	0.1	7.1	13.6	.	.
CCSc1nnc(SCC(=O)NC2CCCCC2)s1	-12.0	.	.	21.4	.	.	.
CN1C(=O)C(O)(CC(=O)/C=C\c2ccc3c(c2)OCO3)c2ccccc21 (stereo unspecified)	2.3	-23.8	.	55.3*	-37.6	-2.5	.
COc1ccccc1N1CCN(S(=O)(=O)CCNC(=O)CC2CCCCC2)CC1	-5.9	9.1	-2.1	23.4	16.2	.	.
CCN(CC)S(=O)(=O)c1ccc(C(=O)Nc2cc3oc4ccccc4c3cc2OC)cc1	20.7	23.1	-1.2	-5.5	3.8	.	.
C[C@H](CO)N1C[C@H](C)[C@@H](CN(C)Cc2ccc(-c3ccccc3)cc2)Oc2c(NC(=O)Nc3ccc4c(c3)OCO4)cccc2C1=O	.	.	.	32.8	.	.	.
COc1cccc2c1OC1(C)CC2N(C(=O)c2ccco2)C(=S)N1c1ccc(F)cc1 (stereo unspecified)	18.3	4.3	-1.7	65.2*	0.3	53.1*	70.3*
Cc1cccc(C)c1NC(=S)Nc1ccc(Cl)c(Cl)c1	4.7	1.9	19.5	31.6	-40.0	.	.
CC1CCc2cc(F)cc3c(O)c(C(=O)NCC4CCCO4)c(=O)n1c23 (stereo unspecified)	24.7	5.6	6.1	70.6*	4.6	44.0*	21.7
Cc1cccc(NC(=S)NC(=O)c2oc3ccccc3c2C)n1	.	-9.9	-6.1	28.6	-144.0	.	.
CCc1ccc(Nc2n[n+](-c3ccccc3)c(-c3c(Cl)cccc3Cl)s2)cc1	108.8*	58.5*	87.7*	100.3*	9.6	96.5*	55.6*
COc1ccc(CCNC(=O)c2nnn(-c3ccc4c(c3)OCCO4)c2N)cc1OC	-11.3	-11.4	2.9	80.5*	26.7	79.0*	37.9*
CCN(CC)c1nc(-c2cccc(OC)c2O)nc2ccccc12	.	32.1	10.2	0.2	8.6	.	.
COc1cccc(CC2(CO)CCCN(Cc3ccc(OC)c(C)c3OC)C2)c1 (stereo unspecified)	11.0	47.0	2.5	15.4	17.9	.	.
O=C(NCCSc1ccccc1)c1ccc(Br)cc1	.	1.3	0.3	-180.4	-66.7	.	.
CCN1C(=O)[C@H]2[C@@H](c3ccc(-c4ccc(F)cc4)c(OC)c3)N[C@@](Cc3ccccc3)(C(=O)OC)[C@H]2C1=O	.	.	.	58.0*	.	19.2	.
COC(=O)C1=C(C(=O)OC)[C@@H]2N(Cc3ccccc3)c3ccccc3[C@@]23C[C@@H](C(=O)OC)N(C(=O)c2ccc(Br)cc2)C3=N1	-4.2	2.6	0.9	95.6*	42.8	85.7*	53.3*
CCCC(=O)NC(c1ccc(C)cc1)c1ccc2cccnc2c1O (stereo unspecified)	110.2*	72.2*	71.8*	80.6*	57.5	87.2*	53.0*
Nc1c(-c2ccccc2)c(CSc2nc3ccccc3[nH]2)nn1-c1cccc(Cl)c1	17.2	65.9*	103.0*	61.3*	-2.0	4.9	.
c1ccc(-c2nc(-n3ccnc3)nc(-n3ccnc3)n2)cc1	3.9	1.2	13.9	28.7	-10.8	.	.
CCN1C(=O)[C@@H]2Cc3c([nH]c4ccccc34)C(c3ccc(OC)cc3)N2C1=S (stereo partly specified)	49.9	34.9	9.6	73.1*	27.0	58.0*	57.5*

From PubChem
